Blank lines part the entries; values can stand above or below the molecule they belong to. Calls of active or inactive are those of the source. The rule behind the calls is not given here.
Assays:
[1] = target: T1, C-C chemokine receptor type 2 (Homo sapiens, UniProt P41597); test: Displacement of [125I]MCP-1 from CCR2 in human PMBC
Target sequence in this assay (P41597 whole entry): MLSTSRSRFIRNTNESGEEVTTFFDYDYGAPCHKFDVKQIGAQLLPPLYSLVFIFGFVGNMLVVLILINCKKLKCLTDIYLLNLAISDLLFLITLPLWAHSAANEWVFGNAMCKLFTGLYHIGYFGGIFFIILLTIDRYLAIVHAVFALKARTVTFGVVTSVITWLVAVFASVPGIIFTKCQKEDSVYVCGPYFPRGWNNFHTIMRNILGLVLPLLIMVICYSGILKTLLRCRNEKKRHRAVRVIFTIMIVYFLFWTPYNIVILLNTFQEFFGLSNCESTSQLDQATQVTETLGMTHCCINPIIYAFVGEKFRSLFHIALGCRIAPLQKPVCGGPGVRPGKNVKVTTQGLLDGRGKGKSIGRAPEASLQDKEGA

[2] = target: T1, C-C chemokine receptor type 2; test: Displacement of [125I]MCP-1 from CCR2 in human THP1 cells; format: cell-based, THP-1
Summary of the method: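 Competition binding against [¹²⁵I]MCP-1 using THP-1 cells in place of peripheral blood mononuclear cells. IC50 typically given as the mean of two determinations.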
Target sequence in this assay (P41597 whole entry): as above

[3] = target: T1, C-C chemokine receptor type 2; test: Displacement of [125I]MCP-1 from CCR2 in human PMBC up to 2400 nM
Summary of the method: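 Competition binding against [¹²⁵I]MCP-1 using human peripheral blood mononuclear cells at room temperature. IC50 typically given as the mean of two determinations (± standard deviation).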
Target sequence in this assay (P41597 whole entry, looked up): as the sequence (P41597 whole entry) above

[4] = Metabolic stability of the compound in human liver microsomes assessed as compound remaining at 0.5 uM aftet 10 mins; format: ADME, Microsome; details: read-out: Stability
Summary of the method: (§1)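 Test compound at 0.5 μM initial concentration incubated 10 min with human, rat or mouse liver microsomes. Stability expressed as percentage of parent compound remaining at the end of incubation.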

[5] = Metabolic stability of the compound in rat liver microsomes assessed as compound remaining at 0.5 uM aftet 10 mins; format: ADME, Microsome; details: read-out: Stability; summary of the method: as §1
[6] = Metabolic stability of the compound in mouse liver microsomes assessed as compound remaining at 0.5 uM aftet 10 mins; format: ADME, Microsome; details: read-out: Stability; summary of the method: as §1
[7] = target: C-C chemokine receptor type 5 (Homo sapiens, UniProt P51681); test: Displacement of [125I]MIP-1beta from CCR5
C-C chemokine receptor type 5, sequence (P51681 whole entry): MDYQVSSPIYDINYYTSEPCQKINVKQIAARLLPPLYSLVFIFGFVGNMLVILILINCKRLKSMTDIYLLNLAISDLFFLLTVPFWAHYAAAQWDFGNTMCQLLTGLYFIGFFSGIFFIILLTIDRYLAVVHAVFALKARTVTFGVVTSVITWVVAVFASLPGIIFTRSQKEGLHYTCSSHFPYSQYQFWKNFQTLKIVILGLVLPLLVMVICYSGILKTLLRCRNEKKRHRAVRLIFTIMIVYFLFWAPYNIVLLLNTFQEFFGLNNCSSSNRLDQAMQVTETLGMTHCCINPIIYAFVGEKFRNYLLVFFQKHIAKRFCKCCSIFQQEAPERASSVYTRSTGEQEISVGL

Homo sapiens = species: Homo sapiens; test: Selectivity ratio of IC50 for CCR5 to IC50 for human CCR2

SMILES: O=C(CNC(=O)c1cccc(C(F)(F)F)c1)N[C@H]1CC[C@@H](N2CCCCC2)[C@@H](CS(=O)(=O)c2ccccc2)C1 (racemic)
IC50 [1]: 340 nM

SMILES: CC(C)N(C)[C@@H]1CC[C@H](NC(=O)CNC(=O)c2cccc(C(F)(F)F)c2)C[C@@H]1CS(=O)(=O)c1ccccc1 (racemic)
IC50 [2]: 89 nM

SMILES: CC(C)N(C)[C@H]1CC[C@@H](NC(=O)CNC(=O)c2cccc(C(F)(F)F)c2)C[C@H]1CS(=O)(=O)c1ccccc1
inhibition [3]: inactive

SMILES: CCCN(C)[C@@H]1CC[C@H](NC(=O)CNC(=O)c2cccc(C(F)(F)F)c2)C[C@@H]1CS(=O)(=O)c1ccccc1 (racemic)
IC50 [1]: 370 nM

SMILES: CC(C)N(C)[C@@H]1CC[C@H](NC(=O)CNC(=O)c2cccc(C(F)(F)F)c2)C[C@H]1CS(=O)(=O)c1ccccc1
IC50 [1]: 2900 nM

SMILES: N[C@@H]1CC[C@H](NC(=O)CNC(=O)c2cc(C(F)(F)F)ccc2NC(=O)N2CCC2)C[C@@H]1CS(=O)(=O)c1ccccc1 (racemic)
IC50 [7]: 7300 nM
remaining at 10 min, 0.5 µM [4]: 70%
remaining at 10 min, 0.5 µM [5]: 71%
remaining at 10 min, 0.5 µM [6]: 87%

SMILES: CC(C)N[C@@H]1CC[C@H](NC(=O)CNC(=O)c2cc(C(F)(F)F)ccc2NC(=O)N2CCC2)C[C@@H]1CS(=O)(=O)c1ccccc1 (racemic)
IC50 [2]: 6.6 nM
IC50 [7]: 810 nM
Ratio IC50 (Homo sapiens): > 100

SMILES: CCN[C@@H]1CC[C@H](NC(=O)CNC(=O)c2cc(C(F)(F)F)ccc2NC(=O)N2CCC2)C[C@@H]1CS(=O)(=O)c1ccccc1 (racemic)
IC50 [2]: 12 nM

SMILES: N[C@H]1CC[C@@H](NC(=O)CNC(=O)c2cccc(C(F)(F)F)c2)CC1
IC50 [1]: 4100 nM

SMILES: CC(C)N[C@H]1CC[C@@H](NC(=O)CNC(=O)c2cccc(C(F)(F)F)c2)CC1
IC50 [1]: 570 nM

SMILES: N[C@@H]1CC[C@H](NC(=O)CNC(=O)c2cccc(C(F)(F)F)c2)C[C@H]1CS(=O)(=O)c1ccccc1
IC50 [1]: 3700 nM

SMILES: CC(C)N(C)[C@@H]1CC[C@H](NC(=O)CNC(=O)c2cc(C(F)(F)F)ccc2NC(=O)N2CCC2)C[C@@H]1CS(=O)(=O)c1ccccc1 (racemic)
IC50 [2]: 34 nM

More lines, in order of falling IC50 [1], values ahead:

IC50 [1]: 310 nM
SMILES: CC(C)N[C@@H]1CC[C@H](NC(=O)CNC(=O)c2cccc(C(F)(F)F)c2)C[C@H]1CS(=O)(=O)c1ccccc1

IC50 [1]: 180 nM
SMILES: CN[C@@H]1CC[C@H](NC(=O)CNC(=O)c2cccc(C(F)(F)F)c2)C[C@@H]1CS(=O)(=O)c1ccccc1 (racemic)

IC50 [1]: 130 nM
remaining at 10 min, 0.5 µM [4]: 4.4%
remaining at 10 min, 0.5 µM [5]: 3.9%
remaining at 10 min, 0.5 µM [6]: 4.3%
SMILES: CN(C)[C@@H]1CC[C@H](NC(=O)CNC(=O)c2cccc(C(F)(F)F)c2)C[C@@H]1CS(=O)(=O)c1ccccc1 (racemic)

IC50 [1]: 79 nM
SMILES: CC(C)N(C)[C@@H]1CC[C@H](NC(=O)CNC(=O)c2cccc(C(F)(F)F)c2)C[C@@H]1CS(=O)(=O)c1ccccc1

IC50 [1]: 72 nM
SMILES: CC(C)N(C)[C@H]1CC[C@@H](NC(=O)CNC(=O)c2cccc(C(F)(F)F)c2)CC1

IC50 [1]: 59 nM
remaining at 10 min, 0.5 µM [4]: 100%
remaining at 10 min, 0.5 µM [5]: 57%
remaining at 10 min, 0.5 µM [6]: 96%
SMILES: N[C@@H]1CC[C@H](NC(=O)CNC(=O)c2cccc(C(F)(F)F)c2)C[C@@H]1CS(=O)(=O)c1ccccc1 (racemic)

IC50 [1]: 54 nM
remaining at 10 min, 0.5 µM [4]: 11%
remaining at 10 min, 0.5 µM [5]: 8%
remaining at 10 min, 0.5 µM [6]: 28%
SMILES: CCCN[C@@H]1CC[C@H](NC(=O)CNC(=O)c2cccc(C(F)(F)F)c2)C[C@@H]1CS(=O)(=O)c1ccccc1 (racemic)

IC50 [1]: 37 nM
SMILES: N[C@@H]1CC[C@H](NC(=O)CNC(=O)c2cccc(C(F)(F)F)c2)[C@H](CS(=O)(=O)c2ccccc2)C1 (racemic)

IC50 [1]: 34 nM
SMILES: O=C(CNC(=O)c1cccc(C(F)(F)F)c1)N[C@H]1CC[C@@H](NC2CCC2)[C@@H](CS(=O)(=O)c2ccccc2)C1 (racemic)

IC50 [1]: 27 nM
remaining at 10 min, 0.5 µM [4]: 24%
remaining at 10 min, 0.5 µM [5]: 23%
remaining at 10 min, 0.5 µM [6]: 25%
SMILES: CCN[C@@H]1CC[C@H](NC(=O)CNC(=O)c2cccc(C(F)(F)F)c2)C[C@@H]1CS(=O)(=O)c1ccccc1 (racemic)

IC50 [1]: 12 nM
remaining at 10 min, 0.5 µM [4]: 4.4%
remaining at 10 min, 0.5 µM [5]: 0.9%
remaining at 10 min, 0.5 µM [6]: 9.6%
SMILES: CC(C)N[C@@H]1CC[C@H](NC(=O)CNC(=O)c2cccc(C(F)(F)F)c2)C[C@@H]1CS(=O)(=O)c1ccccc1 (racemic)

IC50 [1]: 5.2 nM
SMILES: CC(C)N[C@@H]1CC[C@H](NC(=O)CNC(=O)c2cccc(C(F)(F)F)c2)[C@H](CS(=O)(=O)c2ccccc2)C1
